The target in assay [1] is T1, Pancreatic elastase (Sus scrofa, UniProt P08419+P00772). The assay can be described thus: Binding affinity for porcine Elastase. The format is protein assay. The gist of the method: (§1)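 Porcine pancreatic elastase was followed spectrophotometrically at 410 nm, 37 °C, with Suc-Ala-Pro-Ala-p-nitroanilide in pH 8.0 buffer (0.1 M NaCl, 0.01 M HEPES, 0.01 M Tris, 0.1% PEG 6000). Paired runs were done: enzyme added last, or enzyme preincubated with inhibitor before substrate. Only data up to 10% substrate consumption were used. K_i* came from steady-state rates fitted to competitive inhibition.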

The target of a further assay is Chymotrypsinogen B (Homo sapiens, UniProt P17538). The assay can be described thus: Binding affinity against alpha-chymotrypsin.
Chymotrypsinogen B, sequence (P17538 34-164 limits assumed, other chains not shown): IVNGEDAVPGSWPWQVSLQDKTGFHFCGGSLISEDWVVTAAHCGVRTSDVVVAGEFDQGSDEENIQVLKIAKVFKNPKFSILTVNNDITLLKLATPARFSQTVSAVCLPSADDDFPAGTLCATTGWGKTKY
Chymotrypsinogen B, sequence (P17538 167-263 limits assumed, other chains not shown): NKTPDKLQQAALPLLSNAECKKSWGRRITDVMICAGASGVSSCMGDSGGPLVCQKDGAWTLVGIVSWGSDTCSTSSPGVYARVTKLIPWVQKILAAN
Assay [2] deals with T2, Neutrophil elastase (Homo sapiens, UniProt P08246).
T2 sequence (P08246 whole entry): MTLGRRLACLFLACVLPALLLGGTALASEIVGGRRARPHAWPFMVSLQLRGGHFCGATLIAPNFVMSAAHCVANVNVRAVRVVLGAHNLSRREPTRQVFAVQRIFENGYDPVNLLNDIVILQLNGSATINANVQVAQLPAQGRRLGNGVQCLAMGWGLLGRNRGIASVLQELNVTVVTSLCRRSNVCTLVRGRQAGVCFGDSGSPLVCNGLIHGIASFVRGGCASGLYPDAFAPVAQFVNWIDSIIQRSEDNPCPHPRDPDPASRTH
The assay can be described thus: Binding affinity against human Neutrophil Elastase. In short, it runs like this: (§2)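 Human neutrophil elastase purified from purulent sputum. Activity was read at 410 nm (p-nitroaniline) at 37 °C with MeO-Suc-Ala-Ala-Pro-Val-p-nitroanilide in 0.1 M NaCl, 0.01 M HEPES, 0.01 M Tris, 0.1% PEG 6000, pH 8.0, 1.25% DMSO. Paired assays were run, one adding enzyme last and one preincubating enzyme with inhibitor. Data were limited to ≤10% substrate use. Steady-state K_i* came from the competitive inhibition equation.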

The target of assay [3] is T1, Pancreatic elastase. The assay can be described thus: Binding affinity against porcine pancreatic Elastase. The assay is classed as protein assay. In short, it runs like this:
as §1

A further assay concerns the target T3, Cathepsin G (Homo sapiens, UniProt P08311).
T3 sequence (P08311 whole entry): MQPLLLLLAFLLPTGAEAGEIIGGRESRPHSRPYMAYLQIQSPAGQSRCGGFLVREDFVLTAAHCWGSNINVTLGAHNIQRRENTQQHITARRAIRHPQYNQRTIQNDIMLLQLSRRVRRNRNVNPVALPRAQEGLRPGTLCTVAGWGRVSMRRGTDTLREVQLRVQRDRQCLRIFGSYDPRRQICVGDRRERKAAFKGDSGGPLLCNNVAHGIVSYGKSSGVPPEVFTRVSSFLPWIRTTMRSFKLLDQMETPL
The assay can be described thus: Binding affinity against human Cathepsin G. The gist of the method:
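Cathepsin G came from neutrophil granule extracts of sputum or, for rat, peritoneal lavage, extracted in 1 M NaCl/0.1% Brij 35 acetate buffer, pH 5.5. K_i = [I]/(v0/v1 − 1), using equilibrium velocity when binding was slow.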

For assay [4], the target named is T2, Neutrophil elastase. Put plainly: Binding affinity against human leukocyte Elastase.
For assay [5], the target named is T2, Neutrophil elastase. The assay can be described thus: Binding affinity against human Elastase for less active diasteriomer. The gist of the method: as §2
In assay [6] the target is T2, Neutrophil elastase. The assay can be described thus: Binding affinity against human Elastase for more active diasteriomer.

Peptide text beside a SMILES is read from it. * marks the point of attachment. Dansyl = CN(C)c1cccc2c(S(=O)(=O)*)cccc12; MeOSuc = COC(=O)CCC(=O)*; Cbz = O=C(OCc1ccccc1)*; Boc = CC(C)(C)OC(=O)*; CF3 = FC(F)(F)* Some results are limits rather than exact numbers.

Data on 19 compounds can be found in ChEMBL document CHEMBL1124959, “Synthesis of peptidyl fluoromethyl ketones and peptidyl alpha-keto esters as inhibitors of porcine pancreatic elastase, human neutrophil elastase, and rat and human neutrophil cathepsin G” (J Med Chem, 1990).

In the case of `CCOC(=O)C(=O)[C@H](C)NC(=O)[C@H](C)NC(=O)[C@H](C)NC(=O)[C@H](C)NC(=O)OCc1ccccc1`, the Ki on Pancreatic elastase [1] came to 0.14 µM.
The compound `COC(=O)CCC(=O)N[C@@H](C)C(=O)N[C@@H](C)C(=O)N1CCC[C@H]1C(=O)N[C@@H](Cc1ccccc1)C(=O)C(=O)OC` yielded a Ki at Chymotrypsinogen B of 79 nM.
In the case of `CC(=O)N1CCC[C@H]1C(=O)N[C@@H](C)C(=O)N1CCC[C@H]1C(=O)N[C@@H](C)C(=O)C(=O)O`, the inhibition constant Ki at Neutrophil elastase [2] is 66 µM; at Pancreatic elastase [3], 0.69 µM.
Compound `COC(=O)CCC(=O)N[C@H](C(=O)N1CCC[C@H]1C(=O)N[C@@H](Cc1ccccc1)C(=O)C(F)(F)F)C(C)C` (MeOSuc-Val-Pro-Phe-CF3) returned an inhibition constant Ki on Cathepsin G of 3 µM.
At Pancreatic elastase [1], `CC(C)[C@H](NC(=O)[C@@H]1CCCN1C(=O)[C@H](Cc1ccccc1)NC(=O)OC(C)(C)C)C(=O)C(F)(F)F` (Boc-Phe-Pro-Val-CF3) registered a Ki of 1.8 µM.
The compound `COC(=O)CCC(=O)N[C@@H](C)C(=O)N[C@@H](C)C(=O)N1CCC[C@H]1C(=O)N[C@@H](Cc1ccccc1)C(=O)C(F)(F)F` (MeOSuc-AAPF-CF3) returned a Ki on Chymotrypsinogen B of 17 nM.
In turn, `CC(C)[C@H](NC(=O)[C@H](CCCCNC(=O)OCc1ccccc1)NC(=O)OCc1ccccc1)C(=O)N1CCC[C@H]1C(=O)N[C@H](C(=O)C(F)(F)F)C(C)C` (Cbz-K(Cbz)VPV-CF3) returned a Ki on Neutrophil elastase [4] of less than 0.1 nM.
For `CC(=O)N1CCC[C@H]1C(=O)N[C@@H](C)C(=O)N1CCC[C@H]1C(=O)N[C@@H](C)C=O` (Ac-PAPA-aldehyde), at Pancreatic elastase [3], the inhibitory constant (Ki) turned out to be 0.8 µM.
On to `COC(=O)CCC(=O)N[C@@H](C)C(=O)N[C@@H](C)C(=O)N1CCC[C@H]1C(=O)N[C@H](C(=O)C(=O)OC)C(C)C`, for which the Ki at Pancreatic elastase [1] was determined as 0.68 µM.
Same read-out and setting: the value for `COC(=O)CCC(=O)NCCCC[C@H](NS(=O)(=O)C12CC3CC(CC(C3)C1)C2)C(=O)N1CCC[C@H]1C(=O)N[C@H](C(=O)C(F)(F)F)C(C)C` was 0.015 µM; that for `COC(=O)CCC(=O)N[C@H](Cc1ccccc1)C(=O)N1CCC[C@H]1C(=O)N[C@H](C(=O)C(F)(F)F)C(C)C` was 28 µM; that for `CC(=O)N1CCC[C@H]1C(=O)N[C@@H](C)C(=O)N1CCC[C@H]1C(=O)N[C@@H](C)C(=O)C(F)(F)F` (Ac-PAPA-CF3) was 0.24 µM.
Turning to `CC(=O)N[C@@H](C)C(=O)N[C@@H](C)C(=O)N1CCC[C@H]1C(=O)N[C@@H](C)C(=O)C(F)(F)F` (Ac-AAPA-CF3), the inhibitory constant (Ki) on Cathepsin G is greater than 800 µM; on Pancreatic elastase [1], 0.15 µM.
In the case of `COC(=O)CCC(=O)N[C@@H](C)C(=O)N[C@@H](C)C(=O)N1CCC[C@H]1C(=O)N[C@H](C(=O)C(F)(F)F)C(C)C` (MeOSuc-AAPV-CF3), the Ki on Pancreatic elastase [1] was found to be 0.033 µM.
`CC(C)[C@H](NC(=O)[C@@H]1CCCN1C(=O)[C@H](C)NC(=O)[C@H](C)NS(=O)(=O)c1cccc2c(N(C)C)cccc12)C(=O)C(F)(F)F` (Dansyl-AAPV-CF3): the Ki at Cathepsin G was greater than 600 µM; on Neutrophil elastase [5], 110 nM; at Neutrophil elastase [6], 6.3 nM; on Pancreatic elastase [1], 0.088 µM.
Regarding `CCOC(=O)C(F)(F)C(=O)[C@@H](NC(=O)[C@@H]1CCCN1C(=O)[C@H](C)NC(=O)[C@H](C)NC(=O)CCC(=O)OC)C(C)C`, the inhibition constant Ki on Pancreatic elastase [1] was found to be 9.9 µM.
In the case of `COC(=O)C(=O)[C@H](C)NC(=O)[C@@H]1CCCN1C(=O)[C@H](C)NC(=O)[C@@H]1CCCN1C(C)=O`, on Pancreatic elastase [1], the inhibitory constant (Ki) was 0.029 µM.
Still for that read-out and setting: the result for `CC(C)[C@H](NC(=O)[C@@H]1CCCN1C(=O)[C@H](C)NC(=O)[C@H](C)NC(=O)OC(C)(C)C)C(=O)C(F)(F)F` (Boc-AAPV-CF3) reads 0.032 µM.
Compound `COC(=O)CCC(=O)N[C@H](C(=O)N1CCC[C@H]1C(=O)N[C@@H](Cc1ccccc1)C(=O)C(=O)OC)C(C)C` yielded a Ki at Cathepsin G of 1.1 µM.

By Ki is commonly meant a dissociation constant, usually derived from enzyme kinetics or from competition with a known ligand. Low readings indicate tighter binding, high ones weaker binding.
